The record followed here is ChEMBL document CHEMBL4011636, “Utilization of an Active Site Mutant Receptor for the Identification of Potent and Selective Atypical 5-HT2C Receptor Agonists” (J Med Chem, 2017).

As usually defined, the EC50 is the concentration giving half of the maximal effect.

Data set [1] in a line: Metabolic stability in human liver microsomes assessed as parent compound remaining at […] after 10 mins. It counts as ADME, microsome. The note with it: read-out: Stability.
Data set [2] addresses T1, 5-hydroxytryptamine receptor 2B (Homo sapiens, UniProt P41595). The experiment in a line: Agonist activity at recombinant human 5-HT2B receptor expressed in HEK293E cells assessed as induction of intracellular Ca2+ levels after 90 secs by Fluo-4-dye based FLIPR assay. It counts as cell-based, HEK293. In a few lines: (§1)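 HEK293E cells stably expressing human receptor (VNV isoform for 5-HT2C; ~400−795 fmol/mg protein), grown in DMEM with 10% dialyzed FBS and G418. Cells plated at 20 000/well in serum-free DMEM overnight at 37 °C, then loaded 1 h at room temperature with 5 μM Fluo-4 in HBSS/25 mM HEPES. Eleven compound concentrations added on FLIPR, Ca2+ signal read for 90 s. EC50 from a four-parameter logistic fit, at least triplicate.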

Data set [3] deals with T2, 5-hydroxytryptamine receptor 2C (Homo sapiens, UniProt P28335).
T2 sequence (P28335 whole entry): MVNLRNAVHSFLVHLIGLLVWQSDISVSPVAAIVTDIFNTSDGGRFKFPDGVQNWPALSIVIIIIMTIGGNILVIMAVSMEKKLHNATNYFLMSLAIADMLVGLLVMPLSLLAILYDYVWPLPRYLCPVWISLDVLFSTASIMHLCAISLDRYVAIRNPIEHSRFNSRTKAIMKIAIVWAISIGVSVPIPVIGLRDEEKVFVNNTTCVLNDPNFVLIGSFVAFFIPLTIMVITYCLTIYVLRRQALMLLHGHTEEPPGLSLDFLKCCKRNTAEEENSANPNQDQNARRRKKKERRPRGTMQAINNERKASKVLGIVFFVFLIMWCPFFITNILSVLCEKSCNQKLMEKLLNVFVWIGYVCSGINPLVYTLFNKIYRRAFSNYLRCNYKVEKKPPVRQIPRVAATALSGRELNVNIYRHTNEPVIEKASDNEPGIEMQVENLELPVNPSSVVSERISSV
Kind of data set: Agonist activity at recombinant human 5-HT2C receptor expressed in HEK293E cells assessed as induction of intracellular Ca2+ levels after 90 secs by Fluo-4-dye based FLIPR assay. It counts as functional, cell-based, HEK293. The procedure, abridged:
as §1

A short description of data set [4]: Metabolic stability in rat liver microsomes assessed as parent compound remaining at […] after 10 mins. It counts as ADME, microsome. The note with it: read-out: Stability. A general note: Microsomes from liver hold many membrane-bound enzymes, among them those of drug oxidation.
Data set [5] has as its target 5-hydroxytryptamine receptor 2A (Homo sapiens, UniProt P28223). The experiment in a line: Agonist activity at recombinant human 5-HT2A receptor expressed in HEK293E cells assessed as induction of intracellular Ca2+ levels after 90 secs by Fluo-4-dye based FLIPR assay. It counts as cell-based, HEK293. In a few lines:
as §1

The target in data set [6] is T3, 5-hydroxytryptamine receptor 2C (Homo sapiens) (UniProt P28335).
T3 sequence (whole entry): T2 sequence (P28335 whole entry)
The experiment in a line: Intrinsic activity at recombinant human 5-HT2C receptor expressed in HEK293E cells assessed as induction of intracellular Ca2+ levels after 90 secs by Fluo-4-dye based FLIPR assay relative to serotonin. The note with it: HEK293. It counts as functional, cell-based. In a few lines:
(§2)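 FLIPR Fluo-4 Ca2+ assay in HEK293E cells stably expressing the human receptor (VNV isoform for 5-HT2C), eleven-point concentration series, 90 s read. Response normalized to 3 μM serotonin on the same plate (defined as IA = 1). Intrinsic activity taken from a four-parameter logistic fit.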

Data set [7] can be described thus: Agonist activity at recombinant human 5-HT2C receptor D134A mutant expressed in HEK293E cells assessed as induction of intracellular Ca2+ levels after 90 secs by Fluo-4-dye based FLIPR assay. The note with it: HEK293. It counts as cell-based.
Data set [8] has as its target T1, 5-hydroxytryptamine receptor 2B. Kind of data set: Intrinsic activity at recombinant human 5-HT2B receptor expressed in HEK293E cells assessed as induction of intracellular Ca2+ levels after 90 secs by Fluo-4-dye based FLIPR assay relative to serotonin. It counts as functional, cell-based. Conditions: HEK293. The procedure, abridged: as §2

T1 sequence (P41595 whole entry, canonical isoform): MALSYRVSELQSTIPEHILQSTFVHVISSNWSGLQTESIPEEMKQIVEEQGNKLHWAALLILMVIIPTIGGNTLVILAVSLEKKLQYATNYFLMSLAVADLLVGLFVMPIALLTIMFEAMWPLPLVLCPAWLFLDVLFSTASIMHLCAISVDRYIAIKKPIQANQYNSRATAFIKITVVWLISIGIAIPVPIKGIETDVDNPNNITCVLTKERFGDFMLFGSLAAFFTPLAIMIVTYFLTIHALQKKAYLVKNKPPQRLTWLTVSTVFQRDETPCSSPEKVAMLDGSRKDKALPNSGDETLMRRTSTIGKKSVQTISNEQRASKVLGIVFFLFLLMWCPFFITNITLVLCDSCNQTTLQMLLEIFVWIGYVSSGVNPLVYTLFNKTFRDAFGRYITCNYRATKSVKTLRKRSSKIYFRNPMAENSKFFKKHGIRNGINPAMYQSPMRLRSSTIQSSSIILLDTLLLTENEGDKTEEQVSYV
5-hydroxytryptamine receptor 2A, sequence (P28223 whole entry): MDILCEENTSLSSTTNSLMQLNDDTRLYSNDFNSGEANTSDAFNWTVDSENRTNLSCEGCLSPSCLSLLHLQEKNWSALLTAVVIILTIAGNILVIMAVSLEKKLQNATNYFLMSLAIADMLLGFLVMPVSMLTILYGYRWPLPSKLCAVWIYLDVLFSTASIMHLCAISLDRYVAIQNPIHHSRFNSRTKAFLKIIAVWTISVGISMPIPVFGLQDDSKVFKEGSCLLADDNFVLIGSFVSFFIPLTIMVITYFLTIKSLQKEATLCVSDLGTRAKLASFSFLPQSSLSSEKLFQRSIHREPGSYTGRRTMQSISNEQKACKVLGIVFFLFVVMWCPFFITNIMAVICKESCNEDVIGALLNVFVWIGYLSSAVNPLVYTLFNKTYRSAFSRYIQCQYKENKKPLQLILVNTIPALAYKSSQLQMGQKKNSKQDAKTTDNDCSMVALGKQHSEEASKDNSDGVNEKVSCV

In the case of `Cc1nc(-c2cccc3ccccc23)sc1C(=O)N1CCCC(O)CC1` (stereo not drawn), the remaining at 10 min in data set [1] came to 50%; in data set [4], 8%. Moreover, the EC50 in data set [2] was over 10 µM; in data set [3], 17 to 25 nM; in data set [5], over 10 µM. Also, the Intrinsic activity in data set [6] amounted to 0.9.
`Cc1nc(-c2cccc3ccccc23)sc1C(=O)N1CCC(O)CC1`: the remaining at 10 min in data set [1] came to 84%; in data set [4], 34%. The EC50 in data set [2] is over 10 µM; in data set [3], 47 nM; in data set [5] it was over 10 µM. The Intrinsic activity in data set [6] was found to be 0.9.
`O=C(c1csc(-c2cccc(Cl)c2Cl)n1)N1CCOCC1`: the EC50 was over 10 µM in data set [2], 119 to 128 nM in data set [3], 2 nM in data set [7] and over 10 µM in data set [5]. Also, the Intrinsic activity in data set [6] was found to be 0.8.
`Cc1nc(-c2cccc3ccccc23)sc1C(=O)N(C)CCc1cccnc1`: the remaining at 10 min was under 1% in data set [1] and 1% in data set [4]. Further, the values for the EC50 in data set [2], in data set [3] and in data set [5] were over 10 µM, 38 to 39 nM and over 10 µM, respectively. The Intrinsic activity in data set [6] was 0.7.
As to `Cc1sc(-c2cccc3ccccc23)cc1C(=O)N1CCC(CO)CC1`, the remaining at 10 min in data set [1] was 66%; in data set [4] it was 23%. Also, the EC50 is over 10 µM in data set [2], 47 to 119 nM in data set [3] and over 10 µM in data set [5]. In addition, the Intrinsic activity in data set [6] is 0.8.
On to `Cc1nc(-c2cccc3ccccc23)sc1C(=O)N(C)Cc1cccnc1`, for which the remaining at 10 min in data set [1] turned out to be 5%; in data set [4] it was 4%. The EC50 was over 10 µM in data set [2], 12 to 15 nM in data set [3] and over 10 µM in data set [5]. Moreover, in data set [6], the Intrinsic activity came out at 0.8.
As to `Cc1nn(-c2cccc3ccccc23)cc1C(=O)N1CCC(CO)CC1`, the results for the remaining at 10 min in data set [1] and in data set [4] were 88% and 51%, respectively. Besides, the EC50 was over 10 µM in data set [2], 16 nM in data set [3] and over 10 µM in data set [5]. The Intrinsic activity in data set [6] was 1.
On to `Cc1nc(-c2cccc3ccccc23)sc1C(=O)N(CCO)C(C)C`, for which the values for the remaining at 10 min in data set [1] and in data set [4] were 28% and 7%, respectively. In addition, the results for the concentration giving a half-maximal response (EC50) in data set [2], in data set [3] and in data set [5] were over 10 µM, over 10000 nM and over 10 µM, respectively.
Regarding `Cc1nc(-c2cccc3ccccc23)sc1C(=O)N1CCOCC1`, the remaining at 10 min in data set [1] was determined as 50%; in data set [4] it was 6%. Further, the EC50 in data set [2] was over 10 µM; in data set [3], 95 to 115 nM; in data set [5] it was over 10 µM. In addition, the Intrinsic activity in data set [6] came out at 0.8.
Consider `CCn1nc(-c2cccc3cccnc23)cc1-c1cccnn1`, for which, in data set [1], the remaining at 10 min was found to be 8%. In addition, the figures for the EC50 in data set [2], in data set [3] and in data set [5] were 0.003 to 0.006 µM, 2 nM and 0.151 µM, respectively. Besides, the Intrinsic activity in data set [8] turned out to be 0.2; in data set [6] it was 1.
For the compound `Cc1oc(-c2cccc3ccccc23)nc1C(=O)N1CCC(CO)CC1`, the remaining at 10 min in data set [1] is 62%; in data set [4], 16%. In addition, the values for the EC50 in data set [2], in data set [3] and in data set [5] were over 10 µM, 381 to 575 nM and over 10 µM, respectively. Further, in data set [6], the Intrinsic activity is 1.
On to `Cc1nn(-c2cccc3ccccc23)nc1C(=O)N1CCC(CO)CC1`, for which the remaining at 10 min was determined as 58% in data set [1] and 24% in data set [4]. Besides, the EC50 was over 10 µM in data set [2], 334 to 385 nM in data set [3] and over 10 µM in data set [5]. Further, the Intrinsic activity in data set [6] turned out to be 1.
On to `Cn1cc(-c2cccc3ccccc23)cc1C(=O)N1CCC(CO)CC1`, for which the remaining at 10 min turned out to be 76% in data set [1] and 57% in data set [4]. Also, the EC50 in data set [2] was over 10 µM; in data set [3], 41 to 45 nM; in data set [5], over 10 µM. Further, the Intrinsic activity in data set [6] is 1.
`Cc1nc(-c2cccc3ccccc23)oc1C(=O)N1CCC(CO)CC1`: the remaining at 10 min in data set [1] was 33%; in data set [4] it was 24%. Besides, the figures for the EC50 in data set [2], in data set [3] and in data set [5] were over 10 µM, 63 to 140 nM and over 10 µM, respectively. Also, the Intrinsic activity in data set [6] amounted to 0.9.
Regarding `Cc1nc(-c2cccc3ccccc23)sc1C(=O)N(C)CCO`, the remaining at 10 min was 67% in data set [1] and 22% in data set [4]. For the same compound, the EC50 in data set [2] is over 10 µM; in data set [3], 30 to 50 nM; in data set [5], over 10 µM. Further, the Intrinsic activity in data set [6] is 0.9.
Turning to `CCn1nc(-c2cccc3ccccc23)cc1-c1cccnn1`, in data set [1], the remaining at 10 min worked out at 17%. The figures for the EC50 in data set [2], in data set [3] and in data set [5] were over 10 µM, 15 nM and 0.884 µM, respectively. Moreover, in data set [6], the Intrinsic activity was found to be 1.2.
Consider `CCn1nc(-c2cccc3ccccc23)cc1-c1nccn1C`, for which, in data set [1], the remaining at 10 min was found to be 5%. Also, the EC50 in data set [2] was over 10 µM; in data set [3] it was 27 to 37 nM; in data set [5], over 10 µM. The Intrinsic activity in data set [6] came out at 0.8.
In the case of `Cc1cc(-c2cccc3ccccc23)sc1C(=O)N1CCC(CO)CC1`, the remaining at 10 min in data set [1] came out at 87%; in data set [4], 20%. In addition, the concentration giving a half-maximal response (EC50) in data set [2] was over 10 µM; in data set [3], 20 nM; in data set [5], over 5 µM. Further, the Intrinsic activity in data set [6] was 1.
With `Cn1ccnc1-c1cc(-c2cccc3ccccc23)nn1C`, the remaining at 10 min in data set [1] amounted to 15%. In addition, the EC50 in data set [2] was over 10 µM; in data set [3], 58 to 88 nM; in data set [5], 0.093 to 0.126 µM. In addition, in data set [6], the Intrinsic activity amounted to 0.9.
Turning to `Cc1nc(-c2cccc3ccccc23)sc1C(=O)N1CCN(C)CC1`, the concentration giving a half-maximal response (EC50) in data set [2] was over 10 µM; in data set [3], 43 to 123 nM; in data set [7] it was 130 nM; in data set [5], over 10 µM. In addition, the Intrinsic activity in data set [6] came to 0.8.
Consider `Cn1nc(-c2cccc3ccccc23)cc1-c1cccnn1`, for which, in data set [1], the remaining at 10 min was found to be 12%. Besides, the EC50 in data set [2] is over 10 µM; in data set [3], 25 to 40 nM; in data set [5], over 5 µM. In data set [6], the Intrinsic activity came to 1.2.
As for `COCCN(C)C(=O)c1sc(-c2cccc3ccccc23)nc1C`, the remaining at 10 min in data set [1] stood at 28%; in data set [4] it was 7%. Moreover, the EC50 in data set [2] was over 10 µM; in data set [3], 14 nM; in data set [5], over 10 µM. In addition, the Intrinsic activity in data set [6] came out at 0.9.
Regarding `Cc1cn(-c2cccc3ccccc23)cc1C(=O)N1CCC(CO)CC1`, the remaining at 10 min in data set [1] amounted to 67%; in data set [4], 18%. The values for the EC50 in data set [2], in data set [3] and in data set [5] were over 10 µM, 369 to 433 nM and over 10 µM, respectively. For the same compound, in data set [6], the Intrinsic activity came out at 0.7.
Consider `Cc1nc(-c2cccc3ccccc23)sc1C(=O)N1CCCCC1`, for which the remaining at 10 min in data set [1] stood at 24%; in data set [4], 1%. The results for the EC50 in data set [2], in data set [3] and in data set [5] were over 10 µM, 24 nM and over 10 µM, respectively. Also, the Intrinsic activity in data set [6] was 1.
As to `Cc1nc(-c2cccc3ccccc23)sc1C(=O)N1CCc2[nH]cnc2C1`, the remaining at 10 min in data set [1] came to 70%; in data set [4], 15%. For the same compound, the EC50 in data set [2] is over 10 µM; in data set [3], 68 nM; in data set [5], over 10 µM. The Intrinsic activity in data set [6] was determined as 1.
